# Screens from PubChem.
# ROMK primary: ROMK potassium channel modulators, primary screen, cell-based, thallium flux, MLSMR library; ATP-sensitive inward rectifier potassium channel 1 (Homo sapiens), P48048; Tet-inducible ROMK, thallium flux fluorescence; actives lie on both sides; B-score at 10 µM; 2% of 130,000 active;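 active = signal ratio slope over the read window, or its plate-corrected B-score, at least 3 SD from the plate mean, either direction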;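 also: B-score of the F/F0 ratio slope over 7 to 12 s after thallium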
# MDM2 E3 inh: MDM2-luciferase reporter signal enhancers, primary screen, MDM2 E3 ligase inhibitor project, cell-based, luminescence, 1536-well; E3 ubiquitin-protein ligase Mdm2 (Homo sapiens), Q00987; cell-based MDM2 ubiquitination luciferase reporter, 2 h; 0 = plate control, 100 = twice control, blank-subtracted; signal enhancement, % at 5 µM; 0.11% of 210,000 active; AID 1230, 2008;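 active = signal enhancement of 30% or more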;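 also: luminescence tracks abundance of the self-degrading MDM2-luciferase fusion protein; higher signal means inhibition of MDM2 E3 ligase activity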
# Target sequence (Q00987 whole entry, looked up, the tested form may be a part): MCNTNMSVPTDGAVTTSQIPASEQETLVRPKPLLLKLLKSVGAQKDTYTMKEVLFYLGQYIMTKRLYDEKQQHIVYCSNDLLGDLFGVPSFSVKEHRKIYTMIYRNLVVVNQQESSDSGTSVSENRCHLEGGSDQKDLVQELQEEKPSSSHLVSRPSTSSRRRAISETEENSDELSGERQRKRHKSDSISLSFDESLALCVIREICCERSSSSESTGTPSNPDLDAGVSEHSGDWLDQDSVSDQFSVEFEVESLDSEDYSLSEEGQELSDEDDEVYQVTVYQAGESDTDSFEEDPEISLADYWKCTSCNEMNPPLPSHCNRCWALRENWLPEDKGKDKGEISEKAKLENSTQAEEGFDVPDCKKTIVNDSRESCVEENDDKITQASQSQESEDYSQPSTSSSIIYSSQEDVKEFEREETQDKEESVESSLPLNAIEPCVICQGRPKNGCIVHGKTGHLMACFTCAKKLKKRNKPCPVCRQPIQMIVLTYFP
#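 test system = mammalian cells stably expressing self-ubiquitinating, self-degrading MDM2 E3–luciferase fusion | quantity = 2000 cells/well | incubation = cell settling 4 h, compound treatment 2 h, both 37 °C | signal = luminescence with SteadyLite reagent, 15 min at room temperature | evaluation = % enhancement relative to plate controls after blank subtraction | benchmarks = plate controls and plate blanks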
# PKD1 kinase inh: inhibitors of human PKD1 kinase, biochemical, fluorescence polarization; Serine/threonine-protein kinase D1 (Homo sapiens), Q15139; PKD1 kinase fluorescence polarization assay; inhibition, % (test concentration not listed); 0.056% of 200,000 active; AID 797, 2007; in the data active = inhibition above about 50%
# m-calpain inh: inhibitors of pig calpain II, primary screen, biochemical, fluorogenic peptide substrate, 1536-well. inhibition, % at 16 µM. purified calpain II, 30 min. 0.37% of 220,000 active. AID 1236, 2008;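 active = inhibition above about 50%, limit read from the data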
# Cl transport mod: KCC2 cotransporter modulators, thallium flux, primary screen, cell-based, HEK293 KCC2, FluoZin-2 fluorescence, MLSMR; Solute carrier family 12 member 5 (Homo sapiens), Q9H2X9; KCC2 cells, thallium flux FluoZin-2 fluorescence; B-score of Tl+ flux slope (higher = more flux/activation; lower = inhibition) at 10 µM; 2.2% of 190,000 active;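 active = thallium flux slope and its plate-corrected score both differing from the plate sample mean at a set confidence after two filtering rounds, in either direction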;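 also: slope of fluorescence scaled to starting intensity during 10 to 20 s after thallium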
# Arbovirus inh: antivirals against arbovirus infection, primary screen, cell-based, full library, 10K replicate subset; arbovirus infection cell-based antiviral screen; inhibition, % at 10 µM; 0.37% of 200,000 active; AID 1251, 2008; in the data active = inhibition above about 30%
# ROMK hit retest: ROMK channel modulator hit retest, confirmation, cell-based, thallium flux, duplicate, resupplied hits; shares compounds with ROMK primary; fluorescence ratio; hits give low values; normalized thallium flux (F/F0 slope) at 10 µM; 54% of 3,000 active; AID 1917, 2009;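 active = Flux at 10 µM at least 3 SD below or above vehicle control mean in one or both replicates; inconclusive = no clear call, values can overlap the other calls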
# An asterisk follows results filed as active; i = inactive; u = inconclusive; x = not tested or not shown. The list is not random: actives were taken first. Their share in the collection is about 3.7%.
SMILES,ROMK primary,MDM2 E3 inh,PKD1 kinase inh,m-calpain inh,Cl transport mod,Arbovirus inh,ROMK hit retest
COc1ccc(-c2nnc(SCC(=O)NC(=O)NCc3ccco3)o2)cc1,x,-5,-7,-39,x,14,x
Cc1cc(Cl)ccc1NC(=S)NCc1ccccc1Cl,-0.03,x,3,24,-0.3,9,x
CCc1c(C)sc(NC(=O)/C=C/C(=O)O)c1C(N)=O,0.66,-7,1,1,0.25,3,x
Cc1[nH][nH]c(=O)c1C(c1ccc(O)c([N+](=O)[O-])c1)c1c(C)[nH][nH]c1=O,x,-19,-6,34,0.93,-9,0.077
CCN1C(=O)c2cccc3c(S(=O)(=O)Nc4ccncc4)ccc1c23,2.3*,x,1,i,0.58,-9,0.076
O=C(O)Cc1csc(-c2ccc(F)cc2)n1,3*,-8,-1,-16,-0.1,1,u
O=C(CSc1cccc[n+]1[O-])C12CC3CC(CC(C3)C1)C2,1.1,-9,-5,5,1.2,9,x
COc1ccc(/C(C)=N/Nc2nc3ccccc3n3cnnc23)cc1OC,-0.26,-9,x,13,-2.3,x,x
COc1cccc(-c2nn(C)c3sc(C(=O)NCc4ccccn4)cc23)c1,x,-13,-9,i,-1.3,2,0.074
O=C(COC(=O)c1nc(Cl)ccc1Cl)Nc1ccc2c(c1)OCO2,-1.7*,2,2,-30,0.04,1,0.08
C=CS(=O)(=O)c1ccc(Oc2ccc(S(=O)(=O)C=C)cc2)cc1,-5.8*,64*,16,-13,-0.94,-4,0.041*
CCN(CC)S(=O)(=O)c1cccc(NC(=O)COC(=O)C2CC3C=CC2C3)c1 (stereo unspecified),0.27,-16,-1,26,-0.33,8,x
CCCC(=O)N1CCN(c2nc(CC(C)C)c3c(c2C#N)CCC3)CC1,-4.2*,-6,2,-112,x,-19,0.066*
O=C(NCCCn1ccnc1)/C(=C/c1ccco1)NC(=O)c1cccs1,x,-10,-6,-24,0.11,8,x
CCOc1ccc(-n2c(=S)sc3c(=O)[nH]c(SCC(=O)NC(C)CC)nc32)cc1 (stereo unspecified),0.57,-11,4,-3,1.3,7,x
COc1ccc(C(=O)Nc2ccc3c(c2)nc(CCNC(C)=O)n3C)cc1,3*,-23,2,1,x,2,0.075
COC(=O)c1ccccc1NC(=O)CCCn1nc([N+](=O)[O-])cc1C,0.51,1,-1,-8,0.17,3,x
CCCn1c(=N)n(CC(O)COc2cccc(C)c2)c2ccccc21 (stereo unspecified),-3.4*,1,-3,-14,x,-12,0.051*
CCOc1ccc(N2CC(=O)N/C2=N\c2nc(C)cc(C)n2)cc1,x,-33,-10,29,-0.33,-4,0.077
COc1cc(C(=O)N2CCN(Cc3ccccc3C(F)(F)F)CC2)cc(OC)c1OC,-2.6*,8,-1,-27,x,1,0.077
C=CCNC(=O)NC(=O)CSc1nnc(C(F)(F)F)n1C,x,-14,7,3,0.9,-1,x
Cc1ccc(/C=C2\SC(=S)N(CCCC(=O)Nc3ccccn3)C2=O)cc1,x,-8,-13,1,1.5,4,0.074
O=C(CSc1nc2c(sc3ccccc32)c(=O)n1CCCN1CCCC1)NCc1ccccc1,-3.5*,-4,-8,-45,-1.1,-31,0.06*
Cc1ccc(S(=O)(=O)c2c(C)cc(C)nc2N2CCCC2)cc1,0.055,-8,8,21,-0.88,-3,x
O=C(O)CC(NC(=O)C(c1ccccc1)c1ccccc1)c1ccco1 (stereo unspecified),x,-2,9,-6,-1.2,6,x
SMILES,ROMK primary,MDM2 E3 inh,PKD1 kinase inh,m-calpain inh,Cl transport mod,Arbovirus inh,ROMK hit retest
CCc1ccc(S(=O)(=O)/N=C2/C=C(Sc3ncn[nH]3)C(=O)c3ccccc32)cc1,-7.8*,15,-6,-19,-1.2,-37,x
CCOC(=O)N1CCC(NC(=O)c2cc(C(=O)Nc3ccc(S(=O)(=O)N4CCCCC4)cc3)ccc2CO)CC1,0.33,-11,1,18,0.94,3,x
Cc1cc(NC(=O)CSc2nc3ccccc3c(=O)n2C2CCCC2)no1,2.9*,-20,-8,6,0.37,-20,u
CCOC(=O)C1(Cc2cccc(F)c2)CCN(Cc2cnc(C)s2)CC1,x,-14,-1,25,x,-2,x
CCc1ccc2nc(Nc3nc(COC)cc(=O)[nH]3)nc(C)c2c1,x,-2,2,-19,-1.5,0,x
O=C(C1CC(c2ccc(F)cc2)=NO1)N1CCN(Cc2ccccc2)CC1 (stereo unspecified),x,-17,-9,7,x,5,x
COc1ccc(Cn2nc(-c3ccccc3)c(N3CCCCC3)cc2=O)cc1,-4.4*,-1,0,72*,-0.17,-16,u
O=C(COC(=O)c1c2c(nc3ccccc13)CCCC2)Nc1ccc2c(c1)OCO2,x,0,-14,-35,-0.28,1,0.075
CCSc1nnc(-c2cnn(-c3ccccc3)c2-n2cccc2)n1C,1.7,-17,1,-18,1.1,3,x
CCOc1ccc2nc(NC(=O)C3=NN(c4ccccc4)C(=O)CC3)sc2c1,-0.42,1,2,-47,-0.99,52*,x
COC(=O)c1ccc2c(c1O)C(=O)c1ccccc1C2=O,-0.084,-21,1,-57,-0.0013,-7,x
O=S(=O)(NCc1csc(-c2cccnc2)n1)c1cccs1,x,-17,2,-6,-0.33,-7,x
CC(C)Nc1nnc(SC(C)C(=O)NCc2ccc3c(c2)OCO3)s1 (stereo unspecified),1.7*,-8,3,23,-0.055,1,0.077
NC1=NC[C@H](CC2CCCCC2)N1CCc1cc(C(F)(F)F)cc(C(F)(F)F)c1,x,18,x,1,-0.025,x,0.05*
Cc1ccc(C)c(NC(=O)/C(C#N)=C/c2ccc(Sc3nncn3C)c([N+](=O)[O-])c2)c1,-3.1*,-4,0,-30,-0.32,-2,0.06*
Nc1nc2ccccc2n1C(=O)c1ccccc1,2.1*,-53,1,-3,0.4,-13,0.076
CCOC(=O)c1c(NC2OC(=O)c3c2ccc(OC)c3OC)sc(C(=O)OC(C)(C)C)c1C (stereo unspecified),-1.5,6,17,-22,0.033,11,x
